Laboratory results reported in paper PMC9271465 (ESMO Open, 2022).

Assay: phase I dose-escalation: safety and tolerability
Assay type: in vivo, patients
Summary of the method: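 Patients receiving ≥1 oral dose (25–300 mg/day) formed the safety set. Dosing was a single dose on day 1, then 21-day continuous daily dosing after 7 days. AEs graded by CTCAE v4.03. DLT window ran from day 1 of cycle 0 to day 21 of cycle 1 (28 days). ECGs were taken before and 1, 2, 4, 6, 10 and 24 h after the first dose.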

## C=CC(=O)Nc1cc(Nc2ncc(Cl)c(Nc3ccccc3C(=O)C(=O)N(C)C)n2)c(OC)cc1N1CCN(C)CC1 [BPI-15086]
25 mg/day (n = 1)
  TRAE, Grade 3 and 4: Hyperglycemia: 0 n (%)
  TRAE, Grade 3 and 4: any: 0 n (%)
  TRAE, all grades: Anemia: 0 n (%)
  TRAE, all grades: Decreased appetite: 1 (100.0) n (%)
  TRAE, all grades: Decreased total protein: 0 n (%)
  TRAE, all grades: Diarrhea: 0 n (%)
  TRAE, all grades: Elevated ALT: 0 n (%)
  TRAE, all grades: Elevated blood glucose: 0 n (%)
  TRAE, all grades: Elevated blood triglycerides: 0 n (%)
  TRAE, all grades: Elevated blood uric acid: 0 n (%)
  TRAE, all grades: Elevated conjugated bilirubin: 0 n (%)
  TRAE, all grades: Elevated serum creatinine: 0 n (%)
  TRAE, all grades: Elevated γ-glutamyltransferase: 0 n (%)
  TRAE, all grades: Hyperglycemia: 0 n (%)
  TRAE, all grades: Hypoalbuminemia: 0 n (%)
  TRAE, all grades: Nausea: 0 n (%)
  TRAE, all grades: Proteinuria: 0 n (%)
  TRAE, all grades: Vomiting: 0 n (%)
  TRAE, all grades: any: 1 (100.0) n (%)
50 mg/day (n = 3)
  TRAE, Grade 3 and 4: Hyperglycemia: 0 n (%)
  TRAE, Grade 3 and 4: any: 0 n (%)
  TRAE, all grades: Anemia: 0 n (%)
  TRAE, all grades: Decreased appetite: 0 n (%)
  TRAE, all grades: Decreased total protein: 0 n (%)
  TRAE, all grades: Diarrhea: 0 n (%)
  TRAE, all grades: Elevated ALT: 0 n (%)
  TRAE, all grades: Elevated blood glucose: 1 (33.3) n (%)
  TRAE, all grades: Elevated blood triglycerides: 0 n (%)
  TRAE, all grades: Elevated blood uric acid: 0 n (%)
  TRAE, all grades: Elevated conjugated bilirubin: 0 n (%)
  TRAE, all grades: Elevated serum creatinine: 1 (33.3) n (%)
  TRAE, all grades: Elevated γ-glutamyltransferase: 0 n (%)
  TRAE, all grades: Hyperglycemia: 0 n (%)
  TRAE, all grades: Hypoalbuminemia: 0 n (%)
  TRAE, all grades: Nausea: 1 (33.3) n (%)
  TRAE, all grades: Proteinuria: 0 n (%)
  TRAE, all grades: Vomiting: 0 n (%)
  TRAE, all grades: any: 2 (66.7) n (%)
100 mg/day (n = 3)
  TRAE, Grade 3 and 4: Hyperglycemia: 0 n (%)
  TRAE, Grade 3 and 4: any: 0 n (%)
  TRAE, all grades: Anemia: 0 n (%)
  TRAE, all grades: Decreased appetite: 0 n (%)
  TRAE, all grades: Decreased total protein: 1 (33.3) n (%)
  TRAE, all grades: Diarrhea: 0 n (%)
  TRAE, all grades: Elevated ALT: 0 n (%)
  TRAE, all grades: Elevated blood glucose: 0 n (%)
  TRAE, all grades: Elevated blood triglycerides: 0 n (%)
  TRAE, all grades: Elevated blood uric acid: 1 (33.3) n (%)
  TRAE, all grades: Elevated conjugated bilirubin: 0 n (%)
  TRAE, all grades: Elevated serum creatinine: 1 (33.3) n (%)
  TRAE, all grades: Elevated γ-glutamyltransferase: 0 n (%)
  TRAE, all grades: Hyperglycemia: 0 n (%)
  TRAE, all grades: Hypoalbuminemia: 0 n (%)
  TRAE, all grades: Nausea: 1 (33.3) n (%)
  TRAE, all grades: Proteinuria: 0 n (%)
  TRAE, all grades: Vomiting: 1 (33.3) n (%)
  TRAE, all grades: any: 3 (100.0) n (%)
200 mg/day (n = 7)
  TRAE, Grade 3 and 4: Hyperglycemia: 0 n (%)
  TRAE, Grade 3 and 4: any: 0 n (%)
  TRAE, all grades: Anemia: 3 (42.9) n (%)
  TRAE, all grades: Decreased appetite: 1 (14.3) n (%)
  TRAE, all grades: Decreased total protein: 2 (28.6) n (%)
  TRAE, all grades: Diarrhea: 2 (28.6) n (%)
  TRAE, all grades: Elevated ALT: 1 (14.3) n (%)
  TRAE, all grades: Elevated blood glucose: 2 (28.6) n (%)
  TRAE, all grades: Elevated blood triglycerides: 2 (28.6) n (%)
  TRAE, all grades: Elevated blood uric acid: 3 (42.9) n (%)
  TRAE, all grades: Elevated conjugated bilirubin: 2 (28.6) n (%)
  TRAE, all grades: Elevated serum creatinine: 2 (28.6) n (%)
  TRAE, all grades: Elevated γ-glutamyltransferase: 2 (28.6) n (%)
  TRAE, all grades: Hyperglycemia: 0 n (%)
  TRAE, all grades: Hypoalbuminemia: 5 (71.4) n (%)
  TRAE, all grades: Nausea: 1 (14.3) n (%)
  TRAE, all grades: Proteinuria: 3 (42.9) n (%)
  TRAE, all grades: Vomiting: 1 (14.3) n (%)
  TRAE, all grades: any: 7 (100.0) n (%)
300 mg/day (n = 3)
  TRAE, Grade 3 and 4: Hyperglycemia: 1 (33.3) n (%)
  TRAE, Grade 3 and 4: any: 1 (33.3) n (%)
  TRAE, all grades: Anemia: 0 n (%)
  TRAE, all grades: Decreased appetite: 3 (100.0) n (%)
  TRAE, all grades: Decreased total protein: 0 n (%)
  TRAE, all grades: Diarrhea: 1 (33.3) n (%)
  TRAE, all grades: Elevated ALT: 1 (33.3) n (%)
  TRAE, all grades: Elevated blood glucose: 0 n (%)
  TRAE, all grades: Elevated blood triglycerides: 0 n (%)
  TRAE, all grades: Elevated blood uric acid: 0 n (%)
  TRAE, all grades: Elevated conjugated bilirubin: 0 n (%)
  TRAE, all grades: Elevated serum creatinine: 0 n (%)
  TRAE, all grades: Elevated γ-glutamyltransferase: 0 n (%)
  TRAE, all grades: Hyperglycemia: 3 (100.0) n (%)
  TRAE, all grades: Hypoalbuminemia: 0 n (%)
  TRAE, all grades: Nausea: 3 (100.0) n (%)
  TRAE, all grades: Proteinuria: 0 n (%)
  TRAE, all grades: Vomiting: 2 (66.7) n (%)
  TRAE, all grades: any: 3 (100.0) n (%)
25-300 mg/day
  maximum tolerated dose (MTD): not reached
28-day evaluation period, any dose level 25-300 mg/day
  dose-limiting toxicities (DLTs): No DLTs were observed
300-mg/day group
  treatment-related serious AE (hyperglycemia), patients: one
All (n = 17)
  TRAE, Grade 3 and 4: Hyperglycemia: 1 (5.9) n (%)
  TRAE, Grade 3 and 4: any: 1 (5.9) n (%)
  TRAE, all grades: Anemia: 3 (17.6) n (%)
  TRAE, all grades: Decreased appetite: 5 (29.4) n (%)
  TRAE, all grades: Decreased total protein: 3 (17.6) n (%)
  TRAE, all grades: Diarrhea: 3 (17.6) n (%)
  TRAE, all grades: Elevated ALT: 2 (11.8) n (%)
  TRAE, all grades: Elevated blood glucose: 3 (17.6) n (%)
  TRAE, all grades: Elevated blood triglycerides: 2 (11.8) n (%)
  TRAE, all grades: Elevated blood uric acid: 4 (23.5) n (%)
  TRAE, all grades: Elevated conjugated bilirubin: 2 (11.8) n (%)
  TRAE, all grades: Elevated serum creatinine: 4 (23.5) n (%)
  TRAE, all grades: Elevated γ-glutamyltransferase: 2 (11.8) n (%)
  TRAE, all grades: Hyperglycemia: 3 (17.6) n (%)
  TRAE, all grades: Hypoalbuminemia: 5 (29.4) n (%)
  TRAE, all grades: Nausea: 6 (35.3) n (%)
  TRAE, all grades: Proteinuria: 3 (17.6) n (%)
  TRAE, all grades: Vomiting: 4 (23.5) n (%)
  TRAE, all grades: any: 16 (94.1) n (%)
All 17 patients
  AEs leading to drug discontinuation: no adverse events (AEs) causing drug discontinuation were seen
  TRAE: anemia, patients: 17.6%
  TRAE: decreased appetite, patients: 29.4%
  TRAE: decreased total protein, patients: 17.6%
  TRAE: diarrhea, patients: 17.6%
  TRAE: elevated alanine aminotransferase, patients: 11.8%
  TRAE: elevated blood glucose, patients: 17.6%
  TRAE: elevated blood triglycerides, patients: 11.8%
  TRAE: elevated blood uric acid, patients: 23.5%
  TRAE: elevated conjugated bilirubin, patients: 11.8%
  TRAE: elevated serum creatinine, patients: 23.5%
  TRAE: elevated γ-glutamyltransferase, patients: 11.8%
  TRAE: hyperglycemia, patients: 17.6%
  TRAE: hypoalbuminemia, patients: 29.4%
  TRAE: nausea, patients: 35.3%
  TRAE: proteinuria, patients: 17.6%
  TRAE: vomiting, patients: 23.5%
  patients with diarrhea: 3/17
  patients with rash/pruritis: no patient
All 17 patients (two patients)
  Serious AEs, patients: 11.8%
